Test [1] concerns the target T1, Angiotensin-converting enzyme (Mus musculus) (UniProt P09470).
T1 sequence (whole entry): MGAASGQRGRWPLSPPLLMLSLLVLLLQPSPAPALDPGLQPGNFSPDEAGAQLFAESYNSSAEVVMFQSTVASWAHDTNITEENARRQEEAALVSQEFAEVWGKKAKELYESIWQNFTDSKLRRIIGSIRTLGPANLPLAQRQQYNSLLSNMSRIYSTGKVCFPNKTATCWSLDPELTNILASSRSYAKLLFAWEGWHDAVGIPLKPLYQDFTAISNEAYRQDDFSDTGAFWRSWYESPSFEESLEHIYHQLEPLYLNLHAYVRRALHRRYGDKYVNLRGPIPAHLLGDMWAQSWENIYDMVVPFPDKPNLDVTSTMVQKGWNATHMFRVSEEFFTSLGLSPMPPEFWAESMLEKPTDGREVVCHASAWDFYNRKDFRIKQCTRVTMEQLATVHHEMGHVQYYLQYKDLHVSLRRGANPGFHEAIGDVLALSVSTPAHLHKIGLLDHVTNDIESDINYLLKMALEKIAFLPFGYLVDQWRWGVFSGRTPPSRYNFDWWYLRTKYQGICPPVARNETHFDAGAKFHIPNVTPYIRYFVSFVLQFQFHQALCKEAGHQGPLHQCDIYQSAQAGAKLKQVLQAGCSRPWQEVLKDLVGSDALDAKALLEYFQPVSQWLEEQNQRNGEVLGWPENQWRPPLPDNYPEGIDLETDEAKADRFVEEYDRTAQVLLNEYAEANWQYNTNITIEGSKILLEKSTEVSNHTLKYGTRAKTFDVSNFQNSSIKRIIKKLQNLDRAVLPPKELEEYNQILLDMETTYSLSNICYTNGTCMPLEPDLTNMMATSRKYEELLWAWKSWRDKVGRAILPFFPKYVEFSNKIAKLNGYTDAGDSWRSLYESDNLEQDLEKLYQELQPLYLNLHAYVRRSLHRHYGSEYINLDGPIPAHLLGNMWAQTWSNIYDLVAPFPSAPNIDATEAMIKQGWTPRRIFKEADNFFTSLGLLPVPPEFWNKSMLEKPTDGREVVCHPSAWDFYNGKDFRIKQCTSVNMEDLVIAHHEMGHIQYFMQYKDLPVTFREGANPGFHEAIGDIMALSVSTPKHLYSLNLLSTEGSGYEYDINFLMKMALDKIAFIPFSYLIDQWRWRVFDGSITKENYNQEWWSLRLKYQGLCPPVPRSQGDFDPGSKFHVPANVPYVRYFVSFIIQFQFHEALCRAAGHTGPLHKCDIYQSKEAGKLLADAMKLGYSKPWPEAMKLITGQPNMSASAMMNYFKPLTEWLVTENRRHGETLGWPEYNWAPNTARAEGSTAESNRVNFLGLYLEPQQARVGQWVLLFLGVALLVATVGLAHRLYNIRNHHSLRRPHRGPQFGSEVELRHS
Nature of the test: (§1) In vivo percent inhibition activity against lung Angiotensin I converting enzyme 2 hr after oral administration of a dose of 2.6 x 10e-5 mol/kg. It is filed as functional, organism-based. Summed up: (§2)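 Mice dosed orally in 10% ethanol/10% cremophor/80% water. At 2 h, [3H]trandaloprilate (0.5 µCi) given iv; 15 min later lungs homogenized at 4 °C in 50 mM Tris-HCl pH 8.0 with 1 mM NaCl, centrifuged, and radioactivity counted. Total binding from untreated mice; nonspecific binding from probe coinjected with 1000 equiv captopril.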

Test [2] addresses T2, Neprilysin (Mus musculus) (UniProt Q61391).
T2 sequence (whole entry): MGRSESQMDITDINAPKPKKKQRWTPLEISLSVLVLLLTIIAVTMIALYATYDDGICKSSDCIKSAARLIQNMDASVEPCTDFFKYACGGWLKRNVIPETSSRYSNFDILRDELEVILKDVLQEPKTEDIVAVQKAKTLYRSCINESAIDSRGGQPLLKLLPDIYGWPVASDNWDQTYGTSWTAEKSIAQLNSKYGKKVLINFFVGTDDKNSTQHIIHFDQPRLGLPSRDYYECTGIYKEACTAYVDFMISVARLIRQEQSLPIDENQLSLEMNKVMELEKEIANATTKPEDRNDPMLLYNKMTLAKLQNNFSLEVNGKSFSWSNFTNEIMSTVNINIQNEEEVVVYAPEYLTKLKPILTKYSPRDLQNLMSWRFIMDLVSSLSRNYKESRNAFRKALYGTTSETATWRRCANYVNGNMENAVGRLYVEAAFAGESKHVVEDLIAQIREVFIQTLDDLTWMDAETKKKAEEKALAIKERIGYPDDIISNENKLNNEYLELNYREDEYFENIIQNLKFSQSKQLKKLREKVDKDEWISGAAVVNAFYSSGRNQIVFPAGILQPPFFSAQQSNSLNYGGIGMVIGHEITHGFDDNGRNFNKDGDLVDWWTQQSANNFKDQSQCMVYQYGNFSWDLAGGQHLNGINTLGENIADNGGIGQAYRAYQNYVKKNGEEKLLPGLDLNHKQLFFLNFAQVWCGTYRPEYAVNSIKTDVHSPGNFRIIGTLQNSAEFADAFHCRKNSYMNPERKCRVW
As to the kind of experiment: (§3) In vivo percent inhibition activity against kidney Neutral endopeptidase 2 hr after oral administration of a dose of 2.6 x 10e-5 mol/kg. It counts as functional, organism-based. Summed up: (§4)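 Mice given a single oral dose in 10% ethanol/10% cremophor/80% water; kidneys taken 2 h later and homogenized at 4 °C in 50 mM Tris-HCl pH 7.4. Membrane fraction (100000g) preincubated 5 min at 25 °C with bestatin and captopril, then incubated 10 min with [3H]-D-Ala2-Leu-enkephalin (2 × 10^-8 M). [3H]Tyr-D-Ala-Gly counted; blanks contained 10^-5 M retrothiorphan.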

Test [3] deals with T1, Angiotensin-converting enzyme (Mus musculus). The description is as §1. It counts as organism-based. In short, it runs like this:
as §2

The target in test [4] is T2, Neprilysin (Mus musculus). Described as §3. It counts as organism-based. In short, it runs like this:
as §4

Molecules are shown by their SMILES.

For orientation: inhibition means the drop in the measured response relative to a control, in per cent.

For the compound `Cc1ccc([C@H]2CC[C@@H](C(=O)O)N2C(=O)CNC(=O)[C@@H](S)Cc2ccccc2)cc1`, the inhibition in test [1] is 42%; in test [2], 34%.

As for `Cc1ccccc1[C@H]1CC[C@@H](C(=O)O)N1C(=O)CNC(=O)[C@@H](S)Cc1ccccc1`, the inhibition came to 57% in test [1] and 37% in test [2].

Regarding `O=C(NCC(=O)N1[C@@H](c2cccc(O)c2)CC[C@H]1C(=O)O)[C@@H](S)Cc1ccc(O)cc1`, the values for the inhibition in test [3] and in test [2] were 89% and 72%, respectively.

Consider `O=C(NCC(=O)N1[C@@H](c2ccccc2O)CC[C@H]1C(=O)O)[C@@H](S)Cc1ccc(O)cc1`, for which the inhibition in test [1] was 82%; in test [2], 69%.

In the case of `O=C(NCC(=O)N1[C@@H](c2ccccc2)CC[C@H]1C(=O)O)[C@@H](S)Cc1ccccc1`, the figures for the inhibition in test [1] and in test [2] were 63% and 75%, respectively.

Take `Cc1ccccc1C1CC[C@@H](C(=O)O)N1C(=O)CNC(=O)[C@@H](S)Cc1ccc(O)cc1` (single isomer, unassigned): the inhibition in test [3] was 60%; in test [4] it was 44%.

With `Cc1ccc([C@H]2CC[C@@H](C(=O)O)N2C(=O)CNC(=O)[C@@H](S)Cc2ccc(O)cc2)cc1`, the inhibition in test [1] is 33%; in test [2], 3%.
